Non-standard residues stand in square brackets, D forms with d. Residues, ends and D or L forms follow the SMILES beside them. Ahp(7-SS(2-pyridyl)) = N[C@@H](CCCCCSSc1ccccn1)C(=O)O; Aib = CC(C)(N)C(=O)O
How the values were obtained:
Homo sapiens = species: Homo sapiens; assay: Selectivity for human HDAC4 over human HDAC1
Summary of the method: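 Selectivity calculated from IC50 values against FLAG-tagged human HDAC4 and HDAC1, each transiently expressed in 293T cells, anti-FLAG immunopurified and FLAG-peptide eluted. Ac-KGLGK(Ac)-MCA substrate, pH 8.0 Tris buffer with 0.1 mM DTT, 37 °C 30 min. Trypsin development, then AMC fluorescence read.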

Histone deacetylase 1 = Histone deacetylase 1 (Homo sapiens, UniProt Q13547); assay: Inhibition of human HDAC1 expressed in 293T cells; type: cell-based
[1] = target: T1, Protein deacetylase HDAC6 (Mus musculus, UniProt Q9Z2V5); assay: Inhibition of mouse HDAC6 expressed in 293T cells; type: cell-based
T1 sequence (Q9Z2V5 whole entry): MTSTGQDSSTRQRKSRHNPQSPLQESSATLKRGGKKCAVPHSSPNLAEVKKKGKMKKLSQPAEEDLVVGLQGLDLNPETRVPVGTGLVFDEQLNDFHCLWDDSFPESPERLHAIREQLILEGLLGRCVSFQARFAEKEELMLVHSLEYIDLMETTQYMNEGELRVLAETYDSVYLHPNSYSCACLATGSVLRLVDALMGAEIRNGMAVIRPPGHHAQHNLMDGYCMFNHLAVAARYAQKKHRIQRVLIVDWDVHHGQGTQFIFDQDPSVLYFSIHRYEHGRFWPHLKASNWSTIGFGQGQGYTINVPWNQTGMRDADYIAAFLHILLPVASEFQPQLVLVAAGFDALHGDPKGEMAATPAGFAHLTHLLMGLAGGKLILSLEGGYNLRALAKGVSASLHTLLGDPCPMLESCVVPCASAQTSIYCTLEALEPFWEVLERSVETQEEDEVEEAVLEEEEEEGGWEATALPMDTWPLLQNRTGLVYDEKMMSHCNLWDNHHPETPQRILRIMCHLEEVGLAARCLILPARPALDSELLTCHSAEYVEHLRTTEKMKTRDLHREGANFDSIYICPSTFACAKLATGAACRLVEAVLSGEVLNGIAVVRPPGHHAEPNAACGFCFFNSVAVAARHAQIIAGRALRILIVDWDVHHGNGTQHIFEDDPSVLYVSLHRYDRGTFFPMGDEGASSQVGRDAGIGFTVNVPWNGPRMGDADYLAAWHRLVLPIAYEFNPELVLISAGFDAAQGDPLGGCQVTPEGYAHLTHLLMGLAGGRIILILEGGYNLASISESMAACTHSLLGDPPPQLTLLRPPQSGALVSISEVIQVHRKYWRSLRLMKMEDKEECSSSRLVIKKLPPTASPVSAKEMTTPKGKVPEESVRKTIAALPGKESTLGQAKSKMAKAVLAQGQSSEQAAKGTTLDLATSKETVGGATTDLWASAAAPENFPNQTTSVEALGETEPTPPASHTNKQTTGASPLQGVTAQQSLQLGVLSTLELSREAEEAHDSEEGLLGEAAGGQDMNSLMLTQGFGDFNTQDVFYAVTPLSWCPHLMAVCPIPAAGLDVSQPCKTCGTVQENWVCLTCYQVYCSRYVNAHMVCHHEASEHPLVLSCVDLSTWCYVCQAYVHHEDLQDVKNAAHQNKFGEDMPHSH

[2] = Induction of wild-type p21 promoter activation in mink Mv1Lu cells after 18 hrs by luciferase assay relative to basal level; type: functional, Neovison vison
Summary of the method: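 Stable Mv1Lu clone (MFLL-9) carrying p21 promoter (2.4 kb genomic fragment)–luciferase reporter, G418-selected. Cells (1 × 10^5) plated 6 h, then exposed 18 h to various drug concentrations. Luciferase activity of lysates measured by luminometer, normalized to lysate protein; concentration giving 10-fold induction over basal level reported as EC1000.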

Histone deacetylase 4 = Histone deacetylase 4 (Homo sapiens, UniProt P56524); assay: Inhibition of human HDAC4 expressed in 293T cells; type: cell-based
Sequence of Histone deacetylase 4 (P56524 whole entry): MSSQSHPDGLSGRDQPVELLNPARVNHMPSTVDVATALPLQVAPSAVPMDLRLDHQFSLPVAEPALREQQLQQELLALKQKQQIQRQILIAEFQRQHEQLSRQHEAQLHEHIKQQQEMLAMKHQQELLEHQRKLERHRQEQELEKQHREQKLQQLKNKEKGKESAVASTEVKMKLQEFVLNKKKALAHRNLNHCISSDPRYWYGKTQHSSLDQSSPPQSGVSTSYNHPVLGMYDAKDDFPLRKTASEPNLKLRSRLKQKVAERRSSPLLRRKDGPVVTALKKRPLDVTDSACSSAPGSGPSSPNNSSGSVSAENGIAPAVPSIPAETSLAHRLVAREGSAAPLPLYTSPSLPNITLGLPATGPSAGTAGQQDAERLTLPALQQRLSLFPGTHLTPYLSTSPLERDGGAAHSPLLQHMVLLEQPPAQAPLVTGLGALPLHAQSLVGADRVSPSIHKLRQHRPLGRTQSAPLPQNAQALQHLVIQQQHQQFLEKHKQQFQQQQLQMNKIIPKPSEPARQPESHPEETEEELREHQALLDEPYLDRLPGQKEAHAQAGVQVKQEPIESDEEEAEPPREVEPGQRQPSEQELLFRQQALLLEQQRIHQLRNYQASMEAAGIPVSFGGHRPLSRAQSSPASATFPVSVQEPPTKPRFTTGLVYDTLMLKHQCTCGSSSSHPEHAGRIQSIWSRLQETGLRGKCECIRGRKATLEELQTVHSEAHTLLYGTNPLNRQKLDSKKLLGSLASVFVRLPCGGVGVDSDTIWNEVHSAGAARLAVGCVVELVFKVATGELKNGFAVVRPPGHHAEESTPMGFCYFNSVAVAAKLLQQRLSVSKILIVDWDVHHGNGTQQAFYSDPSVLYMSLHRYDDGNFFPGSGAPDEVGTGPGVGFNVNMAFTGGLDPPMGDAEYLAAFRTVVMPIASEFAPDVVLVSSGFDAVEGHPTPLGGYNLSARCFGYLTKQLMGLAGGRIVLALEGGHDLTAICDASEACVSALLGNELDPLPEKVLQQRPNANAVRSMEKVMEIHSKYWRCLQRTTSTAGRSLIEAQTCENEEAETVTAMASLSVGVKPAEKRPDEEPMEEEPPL

Sequence of Histone deacetylase 1 (Q13547 whole entry): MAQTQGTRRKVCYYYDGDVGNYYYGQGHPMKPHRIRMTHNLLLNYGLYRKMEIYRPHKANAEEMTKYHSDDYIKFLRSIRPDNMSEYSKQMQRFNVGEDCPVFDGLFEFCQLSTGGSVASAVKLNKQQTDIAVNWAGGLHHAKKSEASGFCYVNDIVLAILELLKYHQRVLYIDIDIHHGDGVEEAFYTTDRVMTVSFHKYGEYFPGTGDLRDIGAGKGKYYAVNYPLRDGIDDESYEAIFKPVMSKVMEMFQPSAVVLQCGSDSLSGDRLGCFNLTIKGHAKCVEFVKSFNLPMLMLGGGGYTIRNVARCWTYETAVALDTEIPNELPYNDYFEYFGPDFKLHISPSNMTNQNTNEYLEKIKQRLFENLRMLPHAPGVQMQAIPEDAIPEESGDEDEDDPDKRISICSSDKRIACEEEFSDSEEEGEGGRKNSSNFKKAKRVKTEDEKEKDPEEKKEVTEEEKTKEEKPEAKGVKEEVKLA

Structure (SMILES) | Ratio IC50 (Homo sapiens) | IC50 (Histone deacetylase 1) [nM] | IC50 [1] [nM] | EC1000 [2] [nM] | IC50 (Histone deacetylase 4) [nM]
C[C@@H]1NC(=O)C2(Cc3ccccc3C2)NC(=O)[C@H](CCCCCSSc2ccccn2)NC(=O)[C@H]2CCCN2C1=O | 1.2 | 2 | 8.8 | 140 | 1.6
C[C@@H]1NC(=O)[C@](C)(Cc2ccccc2)NC(=O)[C@H](CCCCCSSc2ccccn2)NC(=O)[C@H]2CCCN2C1=O | 1.6 | 3.7 | 56 | 550 | 2.2
C[C@@H]1NC(=O)[C@@]2(CCc3ccccc32)NC(=O)[C@H](CCCCCSSc2ccccn2)NC(=O)[C@H]2CCCN2C1=O | 1.1 | 2.7 | 12 | 55 | 2.4
CC1(C)NC(=O)[C@H](CCCCCSSc2ccccn2)NC(=O)[C@H]2CCCN2C(=O)[C@H](CCCc2ccccc2)NC1=O | 1.9 | 5.3 | 43 | 110 | 2.7
CC1(C)NC(=O)[C@H](CCCCCSSc2ccccn2)NC(=O)[C@H]2CCCN2C(=O)[C@H](COCc2ccccc2)NC1=O | 2 | 3.2 | 24 | 72 | 1.6
C[C@@H]1NC(=O)C(C)(C)NC(=O)[C@H](CCCCCSSc2ccccn2)NC(=O)[C@H]2Cc3ccccc3CN2C1=O [listing 1 of 2 here] | – | – | – | 200 | –
CC1(C)NC(=O)[C@H](CCCCCSSc2ccccn2)NC(=O)[C@H]2CCCN2C(=O)[C@H](CCc2ccccc2)NC1=O | 1.9 | 6.2 | 36 | 320 | 3.2
CC1(C)NC(=O)[C@H](CCCCCSSc2ccccn2)NC(=O)[C@H]2CCCN2C(=O)[C@H](c2ccccc2)NC1=O | 1.5 | 88 | 86 | 7400 | 56
C[C@H]1CN2Cc3ccccc3C[C@@H]2C(=O)N[C@@H](CCCCCSSc2ccccn2)C(=O)NC(C)(C)C(=O)N1 | 1.1 | – | – | – | –
C[C@@H]1NC(=O)[C@@](C)(Cc2ccccc2)NC(=O)[C@H](CCCCCSSc2ccccn2)NC(=O)[C@H]2CCCN2C1=O | 2.4 | 170 | 71 | 25600 | 70
C[C@@H]1NC(=O)C(C)(C)NC(=O)[C@H](CCCCCSSc2ccccn2)NC(=O)[C@H]2Cc3ccccc3CN2C1=O [listing 2 of 2 here] | – | 4.7 | 29 | – | 4.2
CC1(C)NC(=O)[C@H](CCCCCSSc2ccccn2)NC(=O)[C@H]2CCCN2C(=O)[C@H](Cc2ccccc2)NC1=O (cyclo([Aib]F[dP][Ahp(7-SS(2-pyridyl))])) | 2.1 | 3.9 | 40 | 45 | 1.8
CC1(C)NC(=O)[C@H](CCCCCSSc2ccccn2)NC(=O)[C@H]2CCCN2C(=O)[C@H](CO)NC1=O | 1.6 | 6.4 | 26 | 580 | 4
C[C@@H]1NC(=O)C(C)(C)NC(=O)[C@H](CCCCCSSc2ccccn2)NC(=O)[C@H]2CCCN2C1=O | 1.8 | 9.4 | 43 | 750 | 5.2
C[C@@H]1NC(=O)[C@]2(CCc3ccccc32)NC(=O)[C@H](CCCCCSSc2ccccn2)NC(=O)[C@H]2CCCN2C1=O | 1.4 | 36 | 33 | 2000 | 25

Reference: ChEMBL document CHEMBL1140506, “Molecular design of histone deacetylase inhibitors by aromatic ring shifting in chlamydocin framework” (Bioorg Med Chem, 2007)
